Laboratory results taken from ChEMBL document CHEMBL1128503 (J Med Chem, 1995).
pKi: −log10 of the molar value.

Columns and labels:
[1] = target: T1, Sodium-dependent dopamine transporter (Rattus norvegicus, UniProt P23977); assay: Binding affinity towards dopamine transporter using [3H]-mazindol as radioligand in rat striatal membranes.; format: cell membranes
Method in brief: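 Competition assay: test analogues displace [3H]mazindol binding in rat striatal membranes. This radioligand labels a single high-affinity, sodium-dependent cocaine site on the dopamine carrier.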

[2] = target: T1, Sodium-dependent dopamine transporter; assay: Inhibition of [3H]dopamine […] to rat striatal synaptosome dopamine transporter; format: tissue-based, Brain

T1 sequence (P23977 whole entry): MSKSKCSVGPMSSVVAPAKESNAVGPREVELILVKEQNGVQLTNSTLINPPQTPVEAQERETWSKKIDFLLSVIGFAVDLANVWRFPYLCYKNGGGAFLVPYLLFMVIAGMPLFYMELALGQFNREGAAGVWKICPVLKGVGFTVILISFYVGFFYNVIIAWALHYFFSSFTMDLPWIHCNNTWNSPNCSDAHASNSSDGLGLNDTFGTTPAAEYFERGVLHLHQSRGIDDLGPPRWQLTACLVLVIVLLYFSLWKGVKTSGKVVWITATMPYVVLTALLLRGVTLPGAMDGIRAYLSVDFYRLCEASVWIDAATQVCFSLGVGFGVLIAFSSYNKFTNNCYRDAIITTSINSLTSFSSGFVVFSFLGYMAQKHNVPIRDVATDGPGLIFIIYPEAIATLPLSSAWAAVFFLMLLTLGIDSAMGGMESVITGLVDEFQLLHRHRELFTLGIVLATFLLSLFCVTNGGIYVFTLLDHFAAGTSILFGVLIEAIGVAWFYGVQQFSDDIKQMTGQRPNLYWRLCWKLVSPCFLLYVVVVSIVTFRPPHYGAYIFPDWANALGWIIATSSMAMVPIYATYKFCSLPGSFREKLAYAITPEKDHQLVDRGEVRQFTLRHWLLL

Compound | pKi [1] | pKi [2]
CN1C2CCC1[C@@H](CCc1ccccc1)[C@@H](c1ccc(Cl)cc1)C2 (stereo not given in full) | 8.84 | 8.81
CN1C2CCC1[C@@H](/C=C\Cl)[C@@H](c1ccc(Cl)cc1)C2 (stereo not given in full) | 9.66 | 9.06
CC[C@@H]1C2CCC(C[C@@H]1c1ccc(Cl)cc1)N2C (stereo not given in full) | 8.66 | 8.63
C=C[C@@H]1C2CCC(C[C@@H]1c1ccc(Cl)cc1)N2C (stereo not given in full) | 9.23 | 8.61
CN1C2CCC1[C@@H](/C=C/Cl)[C@@H](c1ccc(Cl)cc1)C2 (stereo not given in full) | 9.38 | 8.95
CCC[C@@H]1C2CCC(C[C@@H]1c1ccc(Cl)cc1)N2C (stereo not given in full) | 9.03 | 8.97
CCCCCC[C@@H]1C2CCC(C[C@@H]1c1ccc(Cl)cc1)N2C (stereo not given in full) | 6.81 | 6.57
CCC[C@@H]1C2CCC(C[C@@H]1c1ccccc1)N2C (stereo not given in full) | 8.73 | 8.79
CCCC[C@@H]1C2CCC(C[C@@H]1c1ccc(Cl)cc1)N2C (stereo not given in full) | 8.92 | 9.08
COC(=O)C1C2CC[C@H](C[C@@H]1c1ccc(Cl)cc1)N2C (stereo not given in full) | 9.08 | 8.55
